Activity calls are given as the source filed them. No cut-off for these calls is given here.
What was measured:
[1] = Inhibition of Influenza A virus (A/Anascrecca/Spain/1460/2008(H7N9)) recombinant Neuraminidase using MUNANA as substrate incubated for 60 mins by fluorescence based assay
In short: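 Recombinant soluble tetrameric NA (N9 from A/Anascrecca/Spain/1460/2008 or N1 from A/Wisconsin/09/2013) was made in HEK293T cells and purified on Strep-Tactin. Compounds were serially diluted 1:2 in 50 mM Tris-HCl, 4 mM CaCl2, pH 6.0, with a fixed non-saturating amount of NA. MUNANA was added to 100 μM final, 37 °C for 60 min, then stopped with glycine/ethanol at pH 10.7. Fluorescence read at ex 340/em 490 nm; […].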

MDCK-II = assay: Cytotoxicity against dog MDCK-II cells at 5 uM; format: toxicity, cell-based, Canis lupus familiaris
In short: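 MDCK-II monolayers were exposed to compound at the highest tested concentration of 5 μM in Opti-MEM at 37 °C, 5% CO2, for 4 days. Cytotoxicity was judged by microscopic inspection.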

Influenza A virus [2] = assay: Inhibition of Influenza virus A/Netherlands/602/2009 hemagglutinin assessed as reduction of virus-LAMP1 binding in presence of oseltamivir carboxylate by biolayer interferometry
In short: (§1)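 Biolayer interferometry was run at 30 °C in PBS with Ca/Mg, shaking at 1000 rpm. Streptavidin sensors were loaded to saturation with biotinylated LAMP1 carrying increased α2,6-linked sialic acids, then dipped into Neth09H1N1 virus mixed with variable compound concentrations. […] Controls had no compound, or OC only.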

Influenza A virus [3] = assay: Antiviral activity against Influenza virus A/Netherlands/602/2009 assessed as inhibition of virus-LAMP1 binding at 10 uM by biolayer interferometry streptavidin sensor based assay; format: functional, organism-based; in short: as §1
[4] = Inhibition of Influenza virus A/Netherlands/602/2009 Neuraminidase using MUNANA as substrate incubated for 60 mins by fluorescence based whole virus assay
In short: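 Whole Neth09H1N1 virus served as the NA source in place of recombinant protein. Compounds were serially diluted 1:2 in 50 mM Tris-HCl, 4 mM CaCl2, pH 6.0, with a fixed non-saturating amount of virus. MUNANA was added to 100 μM final, 37 °C for 60 min, then stopped with 0.1 M glycine, 25% ethanol, pH 10.7. Fluorescence read at ex 340/em 490 nm; IC50 determined.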

`C#CCCCC[C@@H](CC)O[C@@H]1OC(C(=O)O)=C[C@H](O)[C@H]1NC(C)=O` gave an IC50 [1] of 28.2 µM.

In the case of `CCC(CC)O[C@@H]1C=C(C(=O)O)C[C@H](N)[C@H]1NC(C)=O` [OSELTAMIVIR CARBOXYLATE], the Activity (MDCK-II) is reported as “Non-Toxic”.

In the case of `CCC(CC)O[C@@H]1OC(C(=O)O)=C[C@H](O)[C@H]1NC(C)=O`, the IC50 [1] is reported as 0.47 µM.

With `CC[C@@H](CCCCc1cn([C@H]2[C@H](O)[C@@H](O)[C@H](n3cc(-c4ccc(-c5cn([C@H]6[C@H](O)[C@@H](O)[C@H](n7cc(-c8ccc(-c9cn([C@@H]%10O[C@H](CO)[C@@H](n%11cc(CCCC[C@H](CC)O[C@@H]%12OC(C(=O)O)=C[C@H](O)[C@H]%12NC(C)=O)nn%11)[C@H](O)[C@H]%10O)nn9)cc8)nn7)O[C@@H]6CO)nn5)cc4)nn3)O[C@@H]2CO)nn1)O[C@@H]1OC(C(=O)O)=C[C@H](O)[C@H]1NC(C)=O` the Activity (MDCK-II) was “Non-Toxic”, the inhibition (Influenza A virus [2]) was “Active” and the inhibition (Influenza A virus [3]) was “Active”.

For `CC[C@@H](CCCCc1cn([C@H]2[C@H](OC(C)=O)[C@@H](OC(C)=O)[C@H](n3cc(CCCC[C@H](CC)O[C@@H]4OC(C(=O)O)=C[C@H](O)[C@H]4NC(C)=O)nn3)O[C@@H]2COC(C)=O)nn1)O[C@@H]1OC(C(=O)O)=C[C@H](O)[C@H]1NC(C)=O`, the Activity (MDCK-II) was “Non-Toxic”.

For `CC[C@@H](CCCCc1cn([C@H]2[C@H](OC(C)=O)[C@@H](OC(C)=O)[C@H](n3cc(CCCC[C@H](CC)O[C@@H]4OC(C(=O)O)=C[C@H](O)[C@H]4NC(C)=O)nn3)O[C@@H]2CO)nn1)O[C@@H]1OC(C(=O)O)=C[C@H](O)[C@H]1NC(C)=O`, the Activity (MDCK-II) was “Non-Toxic”, the IC50 [4] was 1.5 µM and the IC50 [1] was 5.2 µM.

For `CC[C@@H](CCCCc1cn([C@H]2[C@H](O)[C@@H](O)[C@H](n3cc(-c4ccc(-c5cn([C@@H]6O[C@H](CO)[C@@H](n7cc(-c8cc(O)c(-c9cn([C@@H]%10O[C@H](CO)[C@@H](n%11cc(-c%12ccc(-c%13cn([C@@H]%14O[C@H](CO)[C@@H](n%15cc(CCCC[C@H](CC)O[C@@H]%16OC(C(=O)O)=C[C@H](O)[C@H]%16NC(C)=O)nn%15)[C@H](O)[C@H]%14O)nn%13)cc%12)nn%11)[C@H](O)[C@H]%10O)nn9)cc8O)nn7)[C@H](O)[C@H]6O)nn5)cc4)nn3)O[C@@H]2CO)nn1)O[C@@H]1OC(C(=O)O)=C[C@H](N)[C@H]1NC(C)=O`, the Activity (MDCK-II) was “Non-Toxic” and the inhibition (Influenza A virus [3]) was “Active”.

For `C#CCCC[C@H](CC)O[C@@H]1CC(C(=O)O)=C[C@H](O)[C@H]1NC(C)=O`, the Activity (MDCK-II) was “Non-Toxic”, the inhibition (Influenza A virus [3]) was “Active” and the IC50 [1] was 2.9 µM.

With `CC[C@@H](CCCCc1cn([C@H]2[C@H](O)[C@@H](O)[C@H](n3cc(-c4ccc(-c5cn([C@@H]6O[C@H](CO)[C@@H](n7cc(CCCC[C@H](CC)O[C@@H]8OC(C(=O)O)=C[C@H](O)[C@H]8NC(C)=O)nn7)[C@H](O)[C@H]6O)nn5)cc4)nn3)O[C@@H]2CO)nn1)O[C@@H]1OC(C(=O)O)=C[C@H](O)[C@H]1NC(C)=O` the Activity (MDCK-II) was “Non-Toxic”, the IC50 [4] was 0.08 µM and the inhibition (Influenza A virus [3]) was “Active”. The IC50 [1] was 3.3 µM.

Reference: ChEMBL document CHEMBL5154910, “Preventing Influenza A Virus Infection by Mixed Inhibition of Neuraminidase and Hemagglutinin by Divalent Inhibitors” (J Med Chem, 2022)
